For assay [1], the target named is T1, Adrenergic receptor alpha-1 (Rattus norvegicus, UniProt P15823+P23944+P43140).
T1 sequence (P15823 whole entry): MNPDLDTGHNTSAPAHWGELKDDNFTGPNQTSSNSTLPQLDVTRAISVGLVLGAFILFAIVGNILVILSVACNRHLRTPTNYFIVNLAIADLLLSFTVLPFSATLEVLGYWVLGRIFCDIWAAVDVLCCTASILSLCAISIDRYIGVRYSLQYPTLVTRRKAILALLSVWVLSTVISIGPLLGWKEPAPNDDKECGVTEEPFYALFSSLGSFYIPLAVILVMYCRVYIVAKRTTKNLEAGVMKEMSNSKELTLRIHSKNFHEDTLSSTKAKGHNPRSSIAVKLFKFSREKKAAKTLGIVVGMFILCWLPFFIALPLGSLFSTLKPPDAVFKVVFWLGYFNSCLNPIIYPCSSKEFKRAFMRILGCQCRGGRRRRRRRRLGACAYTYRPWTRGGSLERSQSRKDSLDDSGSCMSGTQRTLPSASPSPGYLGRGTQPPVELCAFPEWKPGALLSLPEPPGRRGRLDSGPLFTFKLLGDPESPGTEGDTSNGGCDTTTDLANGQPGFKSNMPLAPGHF
T1 sequence (P23944 whole entry): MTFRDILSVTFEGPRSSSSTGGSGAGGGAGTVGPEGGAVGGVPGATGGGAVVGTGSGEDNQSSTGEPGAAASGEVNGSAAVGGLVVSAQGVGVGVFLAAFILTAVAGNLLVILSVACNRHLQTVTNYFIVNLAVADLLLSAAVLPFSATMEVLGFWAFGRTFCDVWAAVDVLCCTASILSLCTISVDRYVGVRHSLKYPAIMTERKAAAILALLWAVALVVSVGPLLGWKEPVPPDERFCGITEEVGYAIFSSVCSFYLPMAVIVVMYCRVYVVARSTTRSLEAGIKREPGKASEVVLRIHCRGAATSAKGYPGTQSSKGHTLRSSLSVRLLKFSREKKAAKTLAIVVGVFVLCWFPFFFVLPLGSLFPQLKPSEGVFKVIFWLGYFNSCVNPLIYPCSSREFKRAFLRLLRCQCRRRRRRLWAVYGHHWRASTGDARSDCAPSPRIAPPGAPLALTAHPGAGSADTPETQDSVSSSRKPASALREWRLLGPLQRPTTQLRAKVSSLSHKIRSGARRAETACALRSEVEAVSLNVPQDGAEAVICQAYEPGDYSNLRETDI
T1 sequence (P43140 whole entry): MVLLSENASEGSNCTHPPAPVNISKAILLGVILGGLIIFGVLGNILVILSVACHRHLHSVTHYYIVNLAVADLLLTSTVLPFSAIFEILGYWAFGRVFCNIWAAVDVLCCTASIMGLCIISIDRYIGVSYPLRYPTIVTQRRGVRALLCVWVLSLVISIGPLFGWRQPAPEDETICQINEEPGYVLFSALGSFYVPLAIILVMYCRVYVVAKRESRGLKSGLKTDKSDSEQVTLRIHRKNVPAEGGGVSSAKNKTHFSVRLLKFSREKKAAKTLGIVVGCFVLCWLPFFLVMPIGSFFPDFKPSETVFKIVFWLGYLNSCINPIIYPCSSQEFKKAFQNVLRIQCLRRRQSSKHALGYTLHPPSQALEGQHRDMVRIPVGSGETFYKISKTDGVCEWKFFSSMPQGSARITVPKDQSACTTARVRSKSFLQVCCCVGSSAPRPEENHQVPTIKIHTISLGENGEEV
Description: pA2 value was measured in Alpha-1 adrenergic receptor against norepinephrine in rat vas deferens. Summed up: (§1)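 Schild analysis with slope constrained to -1.0. Log(DR−1) was measured at three antagonist concentrations for α1 (norepinephrine) and four for α2 (clonidine), each tested at least five times. DR is the agonist ED50 with antagonist divided by that without. Curve parallelism was checked by linear regression (p < 0.05). Values are ± standard error of estimate.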

Assay [2] in a line: Selectivity ratio (alpha1/alpha2) of the compound. In outline: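 α1/α2 selectivity is the antilog of the difference between pA2 at α1- and α2-adrenoreceptors. Each pA2 comes from Schild plots against norepinephrine (α1) or clonidine (α2).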
Assay [3] has as its target T2, Adrenergic receptor alpha-2 (Rattus norvegicus, UniProt P22086+P19328+P22909).
T2 sequence (P22086 whole entry): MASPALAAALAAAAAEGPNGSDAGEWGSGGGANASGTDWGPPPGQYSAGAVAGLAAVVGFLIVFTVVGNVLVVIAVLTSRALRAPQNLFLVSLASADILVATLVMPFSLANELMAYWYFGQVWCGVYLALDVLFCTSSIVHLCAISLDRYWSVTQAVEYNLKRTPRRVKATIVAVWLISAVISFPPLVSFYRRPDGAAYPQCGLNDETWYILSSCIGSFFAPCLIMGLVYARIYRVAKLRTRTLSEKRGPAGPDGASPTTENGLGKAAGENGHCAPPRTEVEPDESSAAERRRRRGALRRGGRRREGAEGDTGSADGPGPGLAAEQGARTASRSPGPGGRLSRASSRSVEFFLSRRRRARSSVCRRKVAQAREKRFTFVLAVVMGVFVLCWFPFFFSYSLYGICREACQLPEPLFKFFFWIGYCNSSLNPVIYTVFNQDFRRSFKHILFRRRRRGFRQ
T2 sequence (P19328 whole entry): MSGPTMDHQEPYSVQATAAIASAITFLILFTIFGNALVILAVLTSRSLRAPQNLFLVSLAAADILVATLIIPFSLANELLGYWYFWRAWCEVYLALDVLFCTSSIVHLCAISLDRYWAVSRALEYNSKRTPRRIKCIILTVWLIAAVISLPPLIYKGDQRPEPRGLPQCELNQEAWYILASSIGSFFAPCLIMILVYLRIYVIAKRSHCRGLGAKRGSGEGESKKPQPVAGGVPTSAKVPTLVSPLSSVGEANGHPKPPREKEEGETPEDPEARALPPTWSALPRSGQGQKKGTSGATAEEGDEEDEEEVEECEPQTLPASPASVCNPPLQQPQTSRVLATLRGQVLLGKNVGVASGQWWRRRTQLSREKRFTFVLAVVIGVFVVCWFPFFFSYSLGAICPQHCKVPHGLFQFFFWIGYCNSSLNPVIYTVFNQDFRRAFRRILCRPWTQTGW
T2 sequence (P22909 whole entry): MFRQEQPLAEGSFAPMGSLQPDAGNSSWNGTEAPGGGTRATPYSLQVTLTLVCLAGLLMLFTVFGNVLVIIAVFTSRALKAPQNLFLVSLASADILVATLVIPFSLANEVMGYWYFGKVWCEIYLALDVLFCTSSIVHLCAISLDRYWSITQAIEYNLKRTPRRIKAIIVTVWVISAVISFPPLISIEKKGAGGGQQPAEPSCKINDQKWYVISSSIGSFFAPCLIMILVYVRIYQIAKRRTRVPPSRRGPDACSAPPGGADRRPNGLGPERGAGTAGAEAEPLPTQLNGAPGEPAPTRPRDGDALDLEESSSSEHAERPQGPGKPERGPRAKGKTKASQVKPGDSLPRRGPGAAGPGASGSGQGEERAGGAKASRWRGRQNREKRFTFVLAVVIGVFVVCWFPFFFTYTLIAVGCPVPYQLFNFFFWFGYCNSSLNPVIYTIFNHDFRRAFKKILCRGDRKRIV
Description: pA2 value was measured in Alpha-2 adrenergic receptor against clonidine in rat vas deferens. Summed up: as §1

Assay [4] addresses T1, Adrenergic receptor alpha-1. The assay can be described thus: pIC50 value was measured in Alpha-1 adrenergic receptor against norepinephrine in rat vas deferens.
For assay [5], the target named is T2, Adrenergic receptor alpha-2. Description: pA2 value was measured in aAlpha-2 adrenergic receptor against clonidine in rat vas deferens. Summed up:
as §1

Turning to `COc1cccc(OC)c1OCCNC[C@H]1C(=O)c2ccccc2O[C@@H]1c1ccccc1`, the pA2 is 8.27 in assay [1] and 4.85 in assay [3]. Besides, the Selectivity ratio in assay [2] worked out at 2630.

With `COc1cccc(OC)c1OCCNC[C@H]1Oc2ccccc2O[C@H]1c1ccccc1`, in assay [2], the Selectivity ratio was 6. The compound further had a pIC50 in assay [4] of 5.29. This compound also gave a pA2 in assay [3] of 4.49.

In the case of `COc1cccc(OC)c1OCCNC[C@H]1Oc2ccccc2O[C@@H]1c1ccccc1`, the pA2 in assay [1] came to 8.59; in assay [3], 4.22. Moreover, in assay [2], the Selectivity ratio stood at 23400.

Take `COc1cccc(OC)c1OCCNC[C@H]1Oc2ccccc2OC1c1ccccc1` (stereo partly specified): the pA2 in assay [1] is reported as 9.3; in assay [5] it was 6.4.

The values are drawn from ChEMBL document CHEMBL1124999, “3-Phenyl analogues of 2-[[[2-(2,6-dimethoxyphenoxy)ethyl]amino]-methyl]-1,4-benzodioxan (WB 4101) as highly selective alpha 1-adrenoceptor antagonists” (J Med Chem, 1990).
